The text below walks through data of ChEMBL document CHEMBL3525968, “Use of transporter knockdown Caco-2 cells to investigate the in vitro efflux of statin drugs” (Drug Metab Dispos, 2011).

The Papp A→B is how fast a substance crosses the layer from the apical side. For orientation: Papp B→A means the apparent permeability from the basolateral to the apical side of a cell layer. The efflux ratio is the permeability from basolateral to apical divided by that in the opposite direction, in the common usage. In general, Km refers to the substrate concentration at which the rate is half of its maximum.

Data set [1] can be described thus: Apparent permeability from apical to basolateral side of vector transfected human Caco2 cells at 10 uM up to 120 mins by reverse-phase liquid chromatography with triple-quadrupole tandem mass spectrometry analysis. The class given is ADME, cell-based. Particulars: Caco-2. Summed up: (§1)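 Caco-2 cells stably carrying lentiviral shRNA against MRP2 or non-targeting shRNA (vector control), kept under 10 µg/mL puromycin, knockdown confirmed by real-time PCR. Cells seeded at 60,000 cells/cm2 on collagen-coated polycarbonate Transwell membranes and grown 3 weeks. HBSS with 10 mM HEPES, 15 mM glucose, pH 7.4. Substrate at 10 µM, dosed apical or basolateral. Receiver sampled at 30, 60, 90, 120 min. Quantified by LC-MS/MS. Papp = VR/(A×C0)×dC/dt.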
A general note: Caco-2 monolayers are a common model of the intestinal barrier.

The subject of data set [2] is P-gp. Put plainly: Apparent permeability from basolateral to apical side of P-gp knockdown human Caco2 cells at 10 uM up to 120 mins by reverse-phase liquid chromatography with triple-quadrupole tandem mass spectrometry analysis. The class given is ADME, cell-based, Caco-2. Summed up:
(§2)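 Knockdown verified by real-time PCR. Cells grown 3 weeks on collagen-coated polycarbonate Transwells. Bidirectional transport of 10 µM compound in HBSSg pH 7.4, with atenolol and propranolol co-dosed. Receiver sampled at 30–120 min, analysed by LC-MS/MS. Mean ± S.D., n = 3.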

Data set [3] in a line: Efflux ratio of permeability from […] side in BCRP knockdown human Caco2 cells at 10 uM up to 120 mins by reverse-phase liquid chromatography with triple-quadrupole tandem mass spectrometry analysis relative to vector transfected cells. Particulars: caco-2, 2 h. The class given is ADME, cell-based. Summed up:
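Efflux ratio (B-A over A-B Papp) measured in shRNA knockdown Caco-2 monolayers and in non-targeting vector-control monolayers, both under puromycin selection. 10 µM compound in HBSSg pH 7.4. Receiver sampled 30–120 min, LC-MS/MS. Each knockdown ratio is expressed as a percentage of the vector-control ratio.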

The test system of data set [4] is BCRP. Put plainly: Apparent permeability from basolateral to apical side of BCRP knockdown human Caco2 cells at 10 uM up to 120 mins by reverse-phase liquid chromatography with triple-quadrupole tandem mass spectrometry analysis. The class given is ADME, cell-based, Caco-2. Summed up: as §2
The test system of data set [5] is P-gp. The experiment in a line: Apparent permeability from apical to basolateral side of P-gp knockdown human Caco2 cells at 10 uM up to 120 mins by reverse-phase liquid chromatography with triple-quadrupole tandem mass spectrometry analysis. The class given is ADME, cell-based, Caco-2. Summed up:
(§3)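 Caco-2 (CRL-2102) stably transduced with lentiviral shRNA against P-gp, BCRP or MRP2, or non-targeting shRNA vector control, kept under 10 µg/mL puromycin. Knockdown verified by real-time PCR. Cells grown 3 weeks on collagen-coated polycarbonate Transwells. Bidirectional transport of 10 µM compound in HBSSg pH 7.4, with atenolol and propranolol co-dosed. Receiver sampled at 30–120 min, analysed by LC-MS/MS. Mean ± S.D., n = 3.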

Data set [6] can be described thus: Efflux ratio of permeability from […] side in MRP2 knockdown human Caco2 cells at 10 uM up to 120 mins by reverse-phase liquid chromatography with triple-quadrupole tandem mass spectrometry analysis relative to vector transfected cells. The class given is ADME, cell-based. Particulars: caco-2, 2 h. The gist of the method: as §1

Data set [7] can be described thus: Efflux ratio of permeability from […] side in P-gp knockdown human Caco2 cells at 10 uM up to 120 mins by reverse-phase liquid chromatography with triple-quadrupole tandem mass spectrometry analysis. As to conditions: caco-2, 2 h. The class given is ADME, cell-based. The gist of the method:
as §3

A short description of data set [8]: Efflux ratio of permeability from […] side in BCRP knockdown human Caco2 cells at 10 uM up to 120 mins by reverse-phase liquid chromatography with triple-quadrupole tandem mass spectrometry analysis. The class given is ADME, cell-based. As to conditions: caco-2, 2 h. Summed up:
as §3

The subject of data set [9] is MRP2. The experiment in a line: Apparent permeability from basolateral to apical side of MRP2 knockdown human Caco2 cells at 10 uM up to 120 mins by reverse-phase liquid chromatography with triple-quadrupole tandem mass spectrometry analysis. The class given is ADME, cell-based, Caco-2. The gist of the method: as §2
Data set [10] can be described thus: Apparent permeability from basolateral to apical side of vector transfected human Caco2 cells at 10 uM up to 120 mins by reverse-phase liquid chromatography with triple-quadrupole tandem mass spectrometry analysis. The class given is ADME, cell-based. Particulars: Caco-2. Summed up: as §2
In data set [11] the test system is BCRP. Put plainly: Apparent permeability from apical to basolateral side of BCRP knockdown human Caco2 cells at 10 uM up to 120 mins by reverse-phase liquid chromatography with triple-quadrupole tandem mass spectrometry analysis. The class given is ADME, cell-based, Caco-2. Summed up:
as §3

Data set [12] deals with MRP2. Put plainly: Efflux ratio of permeability from […] side in MRP2 knockdown human Caco2 cells at 10 uM up to 120 mins by reverse-phase liquid chromatography with triple-quadrupole tandem mass spectrometry analysis. The class given is ADME, cell-based, Caco-2. Summed up:
as §1

The nature of data set [13]: Apparent permeability of the compound in P-gp knockdown human Caco2 cells at 10 uM up to 120 mins by reverse-phase liquid chromatography with triple-quadrupole tandem mass spectrometry analysis. The class given is ADME, cell-based. Particulars: caco-2, 2 h.
The nature of data set [14]: Apparent permeability of the compound in BCRP knockdown human Caco2 cells at 10 uM up to 120 mins by reverse-phase liquid chromatography with triple-quadrupole tandem mass spectrometry analysis. As to conditions: caco-2, 2 h. The class given is ADME, cell-based.
A short description of data set [15]: Apparent permeability of the compound in MRP2 knockdown human Caco2 cells at 10 uM up to 120 mins by reverse-phase liquid chromatography with triple-quadrupole tandem mass spectrometry analysis. The class given is ADME, cell-based. Particulars: caco-2, 2 h.
Data set [16] is described as follows: Apparent permeability of the compound in vector transfected human Caco2 cells at 10 uM up to 120 mins by reverse-phase liquid chromatography with triple-quadrupole tandem mass spectrometry analysis. Particulars: caco-2, 2 h. The class given is ADME, cell-based.
The nature of data set [17]: Apparent permeability from basolateral to apical side of human Caco2 cells up to 120 mins by Michaelis-Menten equation analysis. The class given is ADME, cell-based, Caco-2.
Data set [18] deals with MRP2. Put plainly: Apparent permeability from apical to basolateral side of MRP2 knockdown human Caco2 cells at 10 uM up to 120 mins by reverse-phase liquid chromatography with triple-quadrupole tandem mass spectrometry analysis. The class given is ADME, cell-based, Caco-2. Summed up:
as §1

For `C[C@H]1O[C@@H](O[C@H]2[C@@H](O)C[C@H](O[C@H]3[C@@H](O)C[C@H](O[C@H]4CC[C@@]5(C)[C@H](CC[C@@H]6[C@@H]5C[C@@H](O)[C@]5(C)[C@@H](C7=CC(=O)OC7)CC[C@]65O)C4)O[C@@H]3C)O[C@@H]2C)C[C@H](O)[C@@H]1O` [DIGOXIN], the Papp A→B at 2 h, 10 µM in data set [1] came to 1.14 ×10⁻⁶ cm/s; in the data set with P-gp [5], 1.59 ×10⁻⁶ cm/s; in the data set on BCRP [11] it was 0.54 ×10⁻⁶ cm/s. Further, the Papp B→A at 2 h, 10 µM worked out at 11.8 ×10⁻⁶ cm/s with P-gp [2], 9.46 ×10⁻⁶ cm/s in the data set with BCRP [4], 19 ×10⁻⁶ cm/s with MRP2 [9] and 20.1 ×10⁻⁶ cm/s in data set [10]. Further, the Ratio came out at 100% in [3], 121% in data set [6], 7.4 in data set [7] and 17.7 in data set [8]. Besides, in the data set with MRP2 [12], the efflux ratio at 2 h, 10 µM is 21.4.
With `CC(C)n1c(/C=C/C(O)CC(O)CC(=O)[O-])c(-c2ccc(F)cc2)c2ccccc21.[Na+]` (racemic) [FLUVASTATIN SODIUM], the Papp B→A at 2 h, 10 µM with P-gp [2] was 25.3 ×10⁻⁶ cm/s; with BCRP [4], 57.3 ×10⁻⁶ cm/s; in the data set on MRP2 [9] it was 48.2 ×10⁻⁶ cm/s; in [10], 96.1 ×10⁻⁶ cm/s. Moreover, the Papp result in [13] is “impermeable”; in data set [14], “impermeable”; in data set [15] it was “impermeable”; in data set [16], “permeable”.
For the compound `CC(C)c1nc(N(C)S(C)(=O)=O)nc(-c2ccc(F)cc2)c1/C=C/[C@@H](O)C[C@@H](O)CC(=O)[O-].CC(C)c1nc(N(C)S(C)(=O)=O)nc(-c2ccc(F)cc2)c1/C=C/[C@@H](O)C[C@@H](O)CC(=O)[O-].[Ca+2]` [ROSUVASTATIN CALCIUM], the basolateral-to-apical permeability (Papp B→A) at 2 h, 10 µM is 4.6 ×10⁻⁶ cm/s with P-gp [2], 5.8 ×10⁻⁶ cm/s with BCRP [4], 6.6 ×10⁻⁶ cm/s with MRP2 [9] and 14.1 ×10⁻⁶ cm/s in [10]. Besides, the Papp entry was “impermeable” in [13], “impermeable” in [14], “impermeable” in data set [15] and “permeable” in data set [16]. Besides, the Km at 2 h in data set [17] (Caco-2) turned out to be 98 µM. In [17] (caco-2, 2 h), the Vmax turned out to be 137 pmol/min/cm2.
Take `O=C1OC(c2ccc(O)c(S(=O)(=O)[O-])c2)(c2ccc(O)c(S(=O)(=O)[O-])c2)c2c(Br)c(Br)c(Br)c(Br)c21.[Na+].[Na+]` [SULFOBROMOPHTHALEIN SODIUM]: the Papp A→B at 2 h, 10 µM in data set [1] was 0.03 ×10⁻⁶ cm/s; in the data set on MRP2 [18], 0.34 ×10⁻⁶ cm/s. The Ratio in data set [6] was determined as 5%. Also, the Papp B→A at 2 h, 10 µM turned out to be 0.9 ×10⁻⁶ cm/s in the data set on MRP2 [9] and 1.45 ×10⁻⁶ cm/s in [10]. For the same compound, the efflux ratio at 2 h, 10 µM in the data set on MRP2 [12] worked out at 2.6.
Regarding `C[C@]12CC[C@@H]3c4ccc(OS(=O)(=O)O)cc4CC[C@H]3[C@@H]1CCC2=O` [ESTRONE SULFURIC ACID], the Papp A→B at 2 h, 10 µM was 0.57 ×10⁻⁶ cm/s in [1], 0.52 ×10⁻⁶ cm/s in the data set on P-gp [5], 1.03 ×10⁻⁶ cm/s with BCRP [11] and 0.54 ×10⁻⁶ cm/s in the data set on MRP2 [18]. The basolateral-to-apical permeability (Papp B→A) at 2 h, 10 µM in the data set with P-gp [2] was found to be 22.9 ×10⁻⁶ cm/s; in the data set with BCRP [4], 10.5 ×10⁻⁶ cm/s; in the data set on MRP2 [9] it was 33.5 ×10⁻⁶ cm/s; in [10], 27.2 ×10⁻⁶ cm/s. Moreover, the Ratio was 21% in data set [3], 128% in data set [6], 43.6 in [7] and 10.2 in [8]. The efflux ratio at 2 h, 10 µM in the data set with MRP2 [12] stood at 62.2.
With `CC[C@H](C)C(=O)O[C@H]1C[C@@H](C)C=C2C=C[C@H](C)[C@H](CC[C@@H]3C[C@@H](O)CC(=O)O3)[C@H]21` [LOVASTATIN], the Papp entry in data set [13], in data set [14], in [15] and in data set [16] was “impermeable” in each case.
